Experiments:
[1] = target: T1, Melatonin receptor type 1B (Homo sapiens, UniProt P49286); test: Intrinsic activity at human Melatonin receptor type 1B evaluated on [35S]GTP-gamma-S, binding in Chinese hamster ovarian (CHO) cells; format: functional, cell-based
T1 sequence (P49286 whole entry): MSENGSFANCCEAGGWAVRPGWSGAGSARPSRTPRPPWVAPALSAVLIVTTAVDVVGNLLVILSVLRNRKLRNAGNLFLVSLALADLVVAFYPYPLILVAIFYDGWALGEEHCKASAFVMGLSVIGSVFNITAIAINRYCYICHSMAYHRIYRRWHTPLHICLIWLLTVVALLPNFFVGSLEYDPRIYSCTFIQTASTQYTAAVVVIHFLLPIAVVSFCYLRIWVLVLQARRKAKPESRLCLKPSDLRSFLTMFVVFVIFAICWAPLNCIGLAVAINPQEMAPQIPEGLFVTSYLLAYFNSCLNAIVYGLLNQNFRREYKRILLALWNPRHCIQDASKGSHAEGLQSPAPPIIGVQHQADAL

[2] = target: T2, Melatonin receptor type 1B (Homo sapiens) (UniProt P49286); test: Antagonist potency determined against 3 nM melatonin for Melatonin receptor type 1B; format: functional
T2 sequence (whole entry): T1 sequence (P49286 whole entry)
Outline: (§1)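 Antagonist mode of [³⁵S]GTPγS binding on membranes (20 µg/mL) of CHO cells stably expressing human MT₁ or MT₂. […] Incubation 1 h at room temperature, GF/B filtration. Nonspecific binding with 10 µM GTPγS.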

[3] = target: T3, Melatonin receptor type 1A (Homo sapiens, UniProt P48039); test: Intrinsic activity evaluated on [35S]GTP -gamma-S binding in Chinese hamster ovarian (CHO) cells, stably expressing human Melatonin receptor type 1A; format: functional, cell-based
[4] = target: T3, Melatonin receptor type 1A; test: Antagonist potency determined against 30 nM melatonin for Melatonin receptor type 1A; format: functional; outline: as §1
[5] = target: T3, Melatonin receptor type 1A; test: Binding affinity on human melatonin receptor type 1A stably transfected in human embryonic kidney (HEK 293) using 2-[125I]iodomelatonin as radioligand.; format: cell-based, HEK293
[6] = target: T1, Melatonin receptor type 1B; test: Binding affinity on human melatonin receptor type 1B stably transfected in human embryonic kidney (HEK 293) cells using 2-[125I]iodomelatonin as radioligand.; format: cell-based, HEK293
[7] = target: T3, Melatonin receptor type 1A; test: Intrinsic activity of Melatonin receptor type 1A evaluated on [35S]GTP-gamma-S, binding in Chinese hamster ovarian (CHO) cells; format: functional, cell-based

T3 sequence (P48039 whole entry): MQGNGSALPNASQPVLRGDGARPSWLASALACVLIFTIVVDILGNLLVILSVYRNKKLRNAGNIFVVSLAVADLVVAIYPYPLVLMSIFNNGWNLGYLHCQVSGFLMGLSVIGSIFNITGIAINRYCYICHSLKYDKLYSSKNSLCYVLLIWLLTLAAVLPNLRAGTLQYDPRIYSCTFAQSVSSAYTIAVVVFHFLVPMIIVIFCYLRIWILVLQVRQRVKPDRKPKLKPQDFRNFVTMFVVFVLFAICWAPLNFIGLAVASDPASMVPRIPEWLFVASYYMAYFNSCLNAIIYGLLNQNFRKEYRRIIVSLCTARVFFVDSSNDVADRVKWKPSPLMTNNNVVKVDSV

Compound	EC50 [1] [nM]	Kb [2] [nM]	EC50 [3] [nM]	Kb [4] [nM]	Ki [5] [nM]	Ki [6] [nM]	EC50 [7] [nM]
COc1ccc2oc(Cc3ccccc3)c(CCNC(C)=O)c2c1	> 10000	0.21	21	–	–	0.05	–
CCc1ccc2oc(Cc3ccccc3)c(CCNC(C)=O)c2c1	–	–	–	–	64.4	8.25	–
COc1ccc2oc(Cc3ccccc3)c(CCNC(=O)c3ccco3)c2c1	–	–	–	–	698	36.7	–
CCCCCCOc1ccc2oc(Cc3ccccc3)c(CCNC(C)=O)c2c1	–	–	–	–	8.2	3.21	–
C/C=C/C(=O)NCCc1c(-c2ccccc2)oc2ccc(OC)cc12	–	–	–	–	1.01	0.21	–
C=CC(=O)NCCc1c(-c2ccccc2)oc2ccc(OC)cc12	–	–	–	–	0.02	0.01	–
COc1ccc2oc(Cc3ccccc3OC)c(CCNC(C)=O)c2c1	0.41	0.88	> 10000	26	14.3	0.34	–
C=CCC(=O)NCCc1c(-c2ccccc2)oc2ccc(OC)cc12	–	–	–	–	0.01	0.02	–
COc1ccc2oc(Cc3cccnc3)c(CCNC(C)=O)c2c1	–	–	–	–	29	3.53	–
COc1ccc2oc(CC3CCCCC3)c(CCNC(C)=O)c2c1	10	7	481	242	66.4	2.49	–
CCCC(=O)NCCc1c(Cc2ccccc2)oc2ccc(OC)cc12	–	–	–	–	3.29	0.2	–
COc1ccc2oc(-c3ccccc3)c(CCNC(=O)c3ccco3)c2c1	–	–	–	–	12.9	1.7	–
CNC(=O)NCCc1c(Cc2ccccc2)oc2ccc(OC)cc12	–	–	–	–	5.37	0.35	–
COc1ccc2oc(Cc3c(Cl)cccc3Cl)c(CCNC(C)=O)c2c1	–	–	–	–	84.5	12.8	–
COc1ccc2oc(Cc3cccc(Cl)c3)c(CCNC(C)=O)c2c1	–	–	–	–	7.19	0.22	–
CCc1ccc2oc(Cc3cccc(OC)c3)c(CCNC(C)=O)c2c1	19	18	> 10000	266	288	17	–
COc1ccc2oc(Cc3cccc(C(F)(F)F)c3)c(CCNC(C)=O)c2c1	1.26	2.4	–	89	80	1.17	> 10000
COc1ccc(Cc2oc3ccc(OC)cc3c2CCNC(C)=O)cc1	> 10000	0.42	> 10000	35	24	0.5	–

Further lines, results first:

EC50 [1] [nM]	Kb [2] [nM]	EC50 [3] [nM]	Kb [4] [nM]	Ki [5] [nM]	Ki [6] [nM]	EC50 [7] [nM]	Compound
0.39	0.24	138	57	–	–	–	C=CCC(=O)NCCc1c(Cc2cccc(OC)c2)oc2ccc(OC)cc12
0.096	–	0.17	–	0.01	0.02	–	COc1ccc2oc(-c3ccccc3)c(CCNC(C)=O)c2c1
> 10000	12	> 10000	27	155	10.6	–	CC(=O)NCCc1c(Cc2ccccc2)oc2ccccc12
–	–	–	–	476	340	–	COc1ccc2oc(Cc3cc(C(F)(F)F)cc(C(F)(F)F)c3)c(CCNC(C)=O)c2c1
–	–	–	–	229	18.6	–	COc1cccc(Cc2oc3ccccc3c2CCNC(C)=O)c1
–	–	–	–	55	2.76	–	C=CC(=O)NCCc1c(Cc2cccc(OC)c2)oc2ccc(OC)cc12
–	–	–	–	31.5	1.52	–	COc1ccc2oc(CCCc3ccccc3)c(CCNC(C)=O)c2c1
–	–	–	–	8.67	0.41	–	COc1ccc2oc(Cc3ccccc3)c(CCNC(=O)CI)c2c1
–	–	–	–	0.75	0.23	–	COc1ccc2oc(Cc3cccc(F)c3)c(CCNC(C)=O)c2c1
0.72	1.65	37	26	40.6	0.32	–	COc1cccc(Cc2oc3ccc(OC)cc3c2CCNC(C)=O)c1
–	–	–	–	0.04	0.04	–	CNC(=O)NCCc1c(-c2ccccc2)oc2ccc(OC)cc12
–	–	–	–	53.7	0.69	–	C=CC(=O)NCCc1c(Cc2ccccc2)oc2ccc(OC)cc12
0.17	0.16	25	–	3.51	0.06	–	C=CCC(=O)NCCc1c(Cc2ccccc2)oc2ccc(OC)cc12
–	–	–	–	42.7	9.64	–	CCCCCOc1ccc2oc(Cc3ccccc3)c(CCNC(C)=O)c2c1
–	–	–	–	569	79.9	–	CC(=O)NCCc1c(Cc2ccccc2)oc2ccc(O)cc12
